The results in this text go back to ChEMBL document CHEMBL5032518, “Discovery of a cryptic site at the interface 2 of TEAD - Towards a new family of YAP/TAZ-TEAD inhibitors” (Eur J Med Chem, 2021).

SMILES strings stand for the structures. Activity calls are given as the source filed them. The calls are words filed in the database; no cut-off is given here.

Data set [1] can be described thus: Inhibition of TEAD (unknown origin) transfected in HEK293T cells assessed as inhibition of TEAD transcriptional activity measured after 24 hrs by luciferase reporter gene assay. In kind it is cell-based. To be noted: Homo sapiens, HEK-293T.
Data set [2] relates to HEK293T. The data set can be described thus: Inhibition of TEAD (unknown origin) transfected in HEK293T cells assessed as inhibition of TEAD transcriptional activity at 10 uM measured after 16 hrs by luciferase reporter gene assay. Format: cell-based. To be noted: Homo sapiens. A digest of the protocol:
(§1)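 HEK293T cells transfected with a TEAD luciferase reporter (8xGTIIC-Luciferase) and treated at 10 µM for 16 h. References were dasatinib at 100 nM and MGH-CP1 at 10 µM. β-Galactosidase activity used both to normalize luciferase and to estimate cytotoxicity; viability also checked visually. At least three independent experiments in biological triplicate; Kruskal-Wallis tests.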
(In general: In a reporter assay the amount or activity of a reporter protein is the signal.)

In data set [3] the test system is HEK-293T. The data set can be described thus: Cytotoxicity against human HEK293T cells transfected with TEAD assessed as reduction of beta-galactosidase activity at 10 uM measured after 16 hrs by luciferase reporter gene assay. In kind it is cell-based. Summed up: as §1
Data set [4] concerns the target T1, Transcriptional enhancer factor TEF-4 (Homo sapiens, UniProt Q15562). The data set can be described thus: Binding affinity to eGFP-fused human TEAD2 (217 to 447 residues) expressed in CHO-K1 cells by microscale thermophoresis analysis. Summed up: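 MST on GFP-labeled hTEAD2_217-447 in CHO-K1 cell lysate, MST power 40%. hYAP_50-102 used as control binder. Kd determined; triplicate runs on three independent cell cultures, mean ± SD.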

The nature of data set [5]: Inhibition of TEAD4/Yap1 (unknown origin) interaction measured after 24 hrs by fluorescence polarization assay. On the set-up: species or system Homo sapiens. Background: Polarisation of emitted light reports the rotation of a fluorescent probe.
In data set [6] the target is T1, Transcriptional enhancer factor TEF-4. The data set is described as follows: Binding affinity to external surface of N-terminal His6-tagged human TEAD2 (217 to 447 residues) expressed in Escherichia coli BL21(DE3) assessed as melting temperature by Nano Differential scanning fluorometry. Summed up:
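Thermal stability of hTEAD2_217-447 measured by NanoDSF, which reads intrinsic aromatic-residue fluorescence, with and without ligand.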
Background: In DSF a fluorescence change marks the thermal transition of the protein.

Data set [7] concerns MDA-MB-231. The data set can be described thus: Inhibition of YAP/TAZ-TEAD interaction in human MDA-MB-231 cells assessed as reduction in CTGF protein expression at 10 uM measured after 48 hrs by western blot analysis. In kind it is cell-based. Summed up: (§2)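 MDA-MB-231 cells grown in DMEM with 0.2% heat-inactivated FBS and 2 mM L-glutamine, and exposed to 10 µM for 48 h, with dasatinib at 100 nM as control. Total extracts prepared in RIPA-based buffer with protease/phosphatase inhibitors, then Western blot. At least three independent experiments in biological triplicate.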

Data set [8] relates to SH-SY5Y. The data set can be described thus: Effect on Cyr61 mRNA expression in human SH-SY5Y cells lacking YAP/TAZ expression at 10 uM measured after 24 hrs by qRT-PCR analysis. In kind it is functional, cell-based.
Data set [9] has as its system SH-SY5Y. The data set is described as follows: Effect on AXL mRNA expression in human SH-SY5Y cells lacking YAP/TAZ expression at 10 uM measured after 24 hrs by qRT-PCR analysis. In kind it is functional, cell-based.
Data set [10] is described as follows: Inhibition of TEAD (unknown origin) transfected in HEK293T cells assessed as inhibition of TEAD transcriptional activity measured after 16 hrs by luciferase reporter gene assay. Format: cell-based. To be noted: Homo sapiens, HEK-293T. A digest of the protocol:
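HEK293T cells transfected with the 8xGTIIC-Luciferase TEAD reporter. Dose-response curves used to derive IC50, with luciferase normalized to β-galactosidase.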

In data set [11] the test system is MDA-MB-231. The data set can be described thus: Inhibition of YAP/TAZ-TEAD interaction in human MDA-MB-231 cells assessed as reduction in Cyr61 protein expression at 10 uM measured after 48 hrs by western blot analysis. Format: cell-based. A digest of the protocol: as §2
Data set [12] has as its system SH-SY5Y. The data set can be described thus: Effect on CTGF protein expression in human SH-SY5Y cells lacking YAP/TAZ expression at 10 uM measured after 48 hrs by western blot analysis. Format: functional, cell-based.
In data set [13] the test system is MDA-MB-231. The data set can be described thus: Antiproliferative activity against human MDA-MB-231 cells assessed as reduction in cell proliferation at 10 uM measured after 48 hrs by IncuCyte live-cell imaging assay. Format: functional. Summed up: (§3)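 MDA-MB-231 cells plated in triplicate at low density (2.5 × 10³ cells/well) in low serum (0.2%). Test agent added at several concentrations 24 h after plating. Cell number tracked by live-cell imaging every 3 h for up to 72 h; independent triplicates, mean ± SD, n = 3.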

For data set [14], the system named is HeLa. The data set is described as follows: Inhibition of YAP/TAZ-TEAD interaction in human HeLa cells assessed as reduction in Survivin protein expression at 10 uM measured after 48 hrs by western blot analysis. Format: cell-based.
Data set [15] deals with MDA-MB-231. The data set can be described thus: Inhibition of YAP/TAZ-TEAD interaction in human MDA-MB-231 cells assessed as reduction in AXL protein expression at 10 uM measured after 48 hrs by western blot analysis. Format: cell-based. A digest of the protocol:
as §2

Data set [16] concerns HeLa. The data set can be described thus: Inhibition of YAP/TAZ-TEAD interaction in human HeLa cells assessed as reduction in Cyr61 protein expression at 10 uM measured after 48 hrs by western blot analysis. Format: cell-based.
The test system of data set [17] is HeLa. The data set is described as follows: Inhibition of YAP/TAZ-TEAD interaction in human HeLa cells assessed as reduction in CTGF protein expression at 10 uM measured after 48 hrs by western blot analysis. Format: cell-based.
Data set [18] relates to MDA-MB-231. The data set can be described thus: Inhibition of YAP/TAZ-TEAD interaction in human MDA-MB-231 cells assessed as reduction in AXL mRNA expression at 10 uM measured after 24 hrs by qRT-PCR analysis. In kind it is cell-based. A digest of the protocol:
(§4)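 MDA-MB-231 cells exposed to 10 µM for 24 h, with DMSO and dasatinib (100 nM) as controls. Total RNA purified, integrity checked on agarose gel. RT-qPCR with gene-specific primers; relative expression by 2^-ΔΔCt normalized to MAN2B1. At least triplicates; Kruskal-Wallis tests.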

Data set [19] has as its system MDA-MB-231. The data set is described as follows: Inhibition of YAP/TAZ-TEAD interaction in human MDA-MB-231 cells assessed as reduction in Survivin protein expression at 10 uM measured after 48 hrs by western blot analysis. Format: cell-based. A digest of the protocol:
as §2

Data set [20] deals with HeLa. The data set can be described thus: Inhibition of YAP/TAZ-TEAD interaction in human HeLa cells assessed as reduction in CTGF mRNA expression at 10 uM measured after 24 hrs by qRT-PCR analysis. Format: cell-based.
Data set [21] deals with MDA-MB-231. The data set is described as follows: Inhibition of YAP/TAZ-TEAD interaction in human MDA-MB-231 cells assessed as reduction in CTGF mRNA expression at 10 uM measured after 24 hrs by qRT-PCR analysis. Format: cell-based. A digest of the protocol: as §4
Data set [22] has as its system HeLa. The data set is described as follows: Inhibition of YAP/TAZ-TEAD interaction in human HeLa cells assessed as reduction in AXL protein expression at 10 uM measured after 48 hrs by western blot analysis. In kind it is cell-based.
The test system of data set [23] is SH-SY5Y. The data set is described as follows: Effect on Survivin protein expression in human SH-SY5Y cells lacking YAP/TAZ expression at 10 uM measured after 48 hrs by western blot analysis. In kind it is functional, cell-based.
For data set [24], the system named is SH-SY5Y. The data set can be described thus: Effect on CTGF mRNA expression in human SH-SY5Y cells lacking YAP/TAZ expression at 10 uM measured after 24 hrs by qRT-PCR analysis. Format: functional, cell-based.
Data set [25] has as its system HeLa. The data set is described as follows: Inhibition of YAP/TAZ-TEAD interaction in human HeLa cells assessed as reduction in AXL mRNA expression at 10 uM measured after 24 hrs by qRT-PCR analysis. Format: cell-based.
The test system of data set [26] is HeLa. The data set is described as follows: Inhibition of YAP/TAZ-TEAD interaction in human HeLa cells assessed as reduction in Cyr61 mRNA expression at 10 uM measured after 24 hrs by qRT-PCR analysis. Format: cell-based.
Data set [27] deals with MDA-MB-231. The data set can be described thus: Inhibition of YAP/TAZ-TEAD interaction in human MDA-MB-231 cells assessed as reduction in Cyr61 mRNA expression at 10 uM measured after 24 hrs by qRT-PCR analysis. Format: cell-based. A digest of the protocol: as §4
Data set [28] concerns MDA-MB-231. The data set can be described thus: Antiproliferative activity against human MDA-MB-231 cells assessed as reduction in cell proliferation at 5 uM measured after 48 hrs by IncuCyte live-cell imaging assay. In kind it is functional. A digest of the protocol:
as §3

Data set [29] deals with SH-SY5Y. The data set is described as follows: Effect on AXL protein expression in human SH-SY5Y cells lacking YAP/TAZ expression at 10 uM measured after 48 hrs by western blot analysis. Format: functional, cell-based.
The test system of data set [30] is SH-SY5Y. The data set is described as follows: Effect on Cyr61 protein expression in human SH-SY5Y cells lacking YAP/TAZ expression at 10 uM measured after 48 hrs by western blot analysis. Format: functional, cell-based.

T1 sequence (Q15562 whole entry, the tested form may be a part): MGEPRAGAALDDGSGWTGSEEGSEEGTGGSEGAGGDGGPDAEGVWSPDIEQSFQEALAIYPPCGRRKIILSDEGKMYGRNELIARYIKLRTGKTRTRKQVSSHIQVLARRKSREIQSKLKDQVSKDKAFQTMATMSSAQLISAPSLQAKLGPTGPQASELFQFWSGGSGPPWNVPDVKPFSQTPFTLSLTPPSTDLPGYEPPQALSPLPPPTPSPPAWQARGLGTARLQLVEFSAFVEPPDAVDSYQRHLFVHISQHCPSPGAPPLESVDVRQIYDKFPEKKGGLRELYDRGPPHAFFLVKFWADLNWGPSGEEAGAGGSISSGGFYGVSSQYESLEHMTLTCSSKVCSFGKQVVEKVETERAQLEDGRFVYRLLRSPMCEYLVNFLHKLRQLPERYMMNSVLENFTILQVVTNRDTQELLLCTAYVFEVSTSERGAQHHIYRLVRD

The term IC50 denotes the concentration needed to halve the response being measured. In the case of `COc1ccc2c(c1)/C(=N/NC(=O)c1nnn(-c3ccccc3N)c1-c1ccc(Cl)c(Cl)c1)C(=O)N2`, the IC50 in [1] was 1.7 µM.
For orientation: inhibition means the relative decrease from the control value, in per cent. With `CCOC(=O)c1cn(CCCN)nc1-c1ccc(Cl)c(Cl)c1`, the inhibition entry in data set [2] was “Active”.
On to `NCCCCn1cc(C(=O)NCc2ccccc2)c(-c2ccc(Cl)c(Cl)c2)n1`, for which the Activity result in [3] is on record as “Toxic”.
One may read the Kd as a measure of binding affinity in units of concentration. With `O=C(O)CCCn1cc(C(=O)NCc2ccccc2)c(-c2ccc(Cl)c(Cl)c2)n1`, the Kd in [4] is 4.6 µM. In addition, the inhibition result in data set [2] is “inactive”.
Usually EC50 stands for the concentration at which the effect is half-maximal. A high value points to a need for much substance. In data set [5], `O=C(CCl)c1ccccc1Nc1cccc(C(F)(F)F)c1` registered an EC50 of 5.9 µM.
In the case of `NCCn1cc(C(=O)NCc2ccccc2)c(-c2ccc(Cl)c(Cl)c2)n1`, the Activity entry in [3] was “Toxic”.
`NCCCn1cc(C(=O)NCc2ccccc2)c(-c2ccc(Cl)c(Cl)c2)n1`: the Activity entry in data set [3] was “Toxic”.
With `O=C(O)CCn1cc(C(=O)NCc2ccccc2)c(-c2ccc(Cl)c(Cl)c2)n1`, the inhibition result in [2] is “inactive”.
For the compound `O=C(O)CCn1cc(C(=O)NCCc2ccccc2)c(-c2ccc(Cl)c(Cl)c2)n1`, the Kd in data set [4] is 5.1 µM. For the same compound, the inhibition entry in data set [2] is “inactive”.
For the compound `Nc1nonc1-n1nnc(C(=O)N/N=C2\C(=O)Nc3ccccc32)c1-c1ccc(Cl)c(Cl)c1`, the IC50 in data set [1] came out at 6.5 µM.
Turning to `NCCCn1cc(C(=O)NCCc2ccccc2)c(-c2ccc(Cl)c(Cl)c2)n1`, in data set [3], the Activity entry is “Toxic”.
`O=C(O)c1cccnc1Nc1cccc(C(F)(F)F)c1`: the Tm in data set [6] came out at 50.3 °C.
Take `NCCCCn1cc(C(=O)NCCc2ccccc2)c(-c2ccc(Cl)c(Cl)c2)n1`: the Activity entry in [3] is “Toxic”.
Regarding `CCOC(=O)c1cn(CCCCN)nc1-c1ccc(Cl)c(Cl)c1`, the inhibition entry in [7], in [11], in data set [14], in data set [15], in data set [16] and in data set [17] was “Active” in each case. The inhibition result in data set [18], in [19], in data set [20], in data set [21], in data set [22] and in data set [2] was “Active” each time. In addition, the inhibition entry in [25], in data set [26] and in [27] was “Active” in each case. Moreover, the result in data set [8], in data set [9], in data set [12], in data set [23], in [24] and in [29] was inactive. For the same compound, in data set [30], the result was inactive. Besides, the IC50 in [10] came to 4.5 µM. For the same compound, in data set [13], the inhibition at 10 µM came out at 60%. In [4], the Kd was determined as 35 µM. The inhibition at 5 µM in data set [28] was 40%.
Take `O=C(O)CCCn1cc(C(=O)NCCc2ccccc2)c(-c2ccc(Cl)c(Cl)c2)n1`: the inhibition result in [2] was “inactive”.
